The record followed here is ChEMBL document CHEMBL1123024, “5,6-Diaryl-2,3-dihydroimidazo[2,1-b]thiazoles: a new class of immunoregulatory antiinflammatory agents” (1985).

Holding throughout (type): functional
Experiment [1] relates to Rattus norvegicus. The experiment is described as follows: Percent change in nonimmune L16 inflammatory lesions in rat adjuvant-induced arthritis at 50 mg/kg. Summed up:
(§1)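 Male Wistar rats received 0.75 mg M. butyricum in paraffin oil intradermally into the left hindpaw. Compounds were given daily po in 0.5% tragacanth from the injection day for 17 days, skipping days 4, 5, 11 and 12. Leg volumes were read by mercury displacement: left leg on day 3, both legs on day 16. Eight treated rats vs 16 vehicle controls; Student's t test. ED25 is the dose giving a 25% volume decrease, from at least three doses, with 95% limits by Fieller's theorem.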

Experiment [2] is filed under the species Mus musculus. The experiment is described as follows: Immunoregulatory activity against mouse contact sensitivity was evaluated as percent change. Summed up:
(§2)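 Male C57B1/6 mice were sensitized with 0.1 mL of 5% oxazolone in absolute ethanol on the clipped abdomen. At 45 h the left hind leg was challenged with 5% oxazolone. Compound was given po in 0.5% tragacanth. Edema was read plethysmographically 24 h later as left minus right leg volume. Six mice vs eight controls; Student's t test.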

Experiment [3] has as its system Rattus norvegicus. Kind of experiment: Percent change in immune R16 inflammatory lesions in rat adjuvant-induced arthritis at 50 mg/kg. In a few lines: as §1
For experiment [4], the system named is Rattus norvegicus. Kind of experiment: Percent change in nonimmune L3 inflammatory lesions in rat adjuvant-induced arthritis at 50 mg/kg. Summed up: as §1
Experiment [5] concerns Rattus norvegicus. Kind of experiment: The compound was tested for percent change in immune R16 inflammatory lesions in rat adjuvant-induced arthritis at 50 mg/kg. In a few lines:
as §1

Experiment [6] is filed under the species Mus musculus. Kind of experiment: Immunoregulatory activity against oxazolone induced mouse contact sensitivity was evaluated as percent change. Summed up:
as §2

Experiment [7] relates to Rattus norvegicus. Kind of experiment: The compound was tested for percent change in nonimmune L16 inflammatory lesions in rat adjuvant-induced arthritis at 50 mg/kg. In a few lines:
as §1

Experiment [8] concerns Rattus norvegicus. The experiment is described as follows: The compound was tested for percent change in nonimmune L3 inflammatory lesions in rat adjuvant-induced arthritis at 50 mg/kg. Summed up:
as §1

For `Clc1ccc(-c2nc3n(c2-c2ccc(Cl)cc2)CCS3)cc1`, the Change in experiment [1] is -35%; in experiment [2], 43%; in experiment [3], -38%; in experiment [4] it was -18%.

In the case of `CCOc1ccc(-c2nc3n(c2-c2ccc(OCC)cc2)CCS3)cc1`, the Change is reported as -34% in experiment [1], 150% in experiment [2], -32% in experiment [3] and -22% in experiment [4].

Regarding `COc1ccc(-c2nc3n(c2-c2ccccc2)CCS3)cc1`, the Change in experiment [1] is -10%; in experiment [2], 26%; in experiment [3] it was 1%; in experiment [4], -5%.

Take `COc1ccc(-c2nc3n(c2-c2ccc(OC)c(OC)c2)CCS3)cc1OC`: the Change was -2% in experiment [1], 48% in experiment [2], 5% in experiment [3] and 0% in experiment [4].

On to `Cc1cccc(-c2nc3n(c2-c2cccc(C)c2)CCS3)c1`, for which the Change is -13% in experiment [1], 38% in experiment [2], -5% in experiment [3] and -14% in experiment [4].

On to `CC(C)(C)C(=O)Nc1ccc(-c2nc3n(c2-c2ccc(NC(=O)C(C)(C)C)cc2)CCS3)cc1`, for which the Change was -3% in experiment [1], 15% in experiment [2], -1% in experiment [3] and -4% in experiment [4].

`COc1ccccc1-c1nc2n(c1-c1ccccc1OC)CCS2`: the Change in experiment [1] was -5%; in experiment [2], 95%; in experiment [3], -7%; in experiment [4], 0%.

As for `COc1ccc(-c2nc3n(c2-c2ccc(OC)cc2)CCCS3)cc1`, the Change in experiment [1] is -4%; in experiment [2], 30%; in experiment [3], -20%; in experiment [4], -2%.

For `Fc1ccc(-c2nc3n(c2-c2ccc(F)cc2)CCS3)cc1`, the Change in experiment [1] was -36%; in experiment [2], 79%; in experiment [3] it was -49%; in experiment [4], -39%.

As for `Brc1ccc(-c2nc3n(c2-c2ccc(Br)cc2)CCS3)cc1`, the Change in experiment [1] is -42%; in experiment [2], 71%; in experiment [3] it was -46%; in experiment [4], -25%.

Take `COc1ccc(-c2nc3n(c2-c2ccc(OC)c(F)c2)CCS3)cc1F`: the Change in experiment [1] is reported as 0%; in experiment [2], 88%; in experiment [3], -3%; in experiment [4], 1%.

Consider `COc1ccc(-c2nc3n(c2-c2ccc(OC)cc2)C(=O)CS3)cc1`, for which the Change was 4% in experiment [1], 25% in experiment [2], 0% in experiment [3] and -4% in experiment [4].

For the compound `C=CCOc1ccc(-c2nc3n(c2-c2ccc(OCC=C)cc2)CCS3)cc1`, the Change in experiment [1] is listed as -2%; in experiment [2] it was 71%; in experiment [3], -21%; in experiment [4], -2%.

As to `COc1ccc(-c2nc(SC)[nH]c2-c2ccc(OC)cc2)cc1`, the Change is listed as -45% in experiment [1], 52% in experiment [2], -38% in experiment [3] and -29% in experiment [4].

Consider `CCSc1nc(-c2ccc(OC)cc2)c(-c2ccc(OC)cc2)[nH]1`, for which the Change was -42% in experiment [1], 119% in experiment [2], -37% in experiment [3] and -31% in experiment [4].

On to `CSc1ccc(-c2c(-c3ccc(F)cc3)nc3n2CCS3)cc1`, for which the Change in experiment [1] is given as -30%; in experiment [2], 122%; in experiment [3], -30%; in experiment [4] it was -16%.

With `Oc1ccc(-c2nc3n(c2-c2ccc(O)cc2)CCS3)cc1`, the Change in experiment [1] was -7%; in experiment [2], 122%; in experiment [3], 9%; in experiment [4], -9%.

For `CC(=O)Nc1ccc(-c2nc3n(c2-c2ccc(NC(C)=O)cc2)CCS3)cc1`, the Change in experiment [1] was -1%; in experiment [2] it was 78%; in experiment [5], 12%; in experiment [4], 3%.

For `COc1ccc(-c2c(-c3ccccc3)nc3n2CCS3)cc1`, the Change in experiment [1] is given as -11%; in experiment [2], 112%; in experiment [3], -6%; in experiment [4] it was -15%.

With `C[S+]([O-])c1ccc(-c2nc3n(c2-c2ccc([S+](C)[O-])cc2)CCS3)cc1` (stereo not given), the Change is -27% in experiment [1], 117% in experiment [2], -19% in experiment [3] and -25% in experiment [4].

In the case of `COc1cc(-c2nc3n(c2-c2cc(OC)c(OC)c(OC)c2)CCS3)cc(OC)c1OC`, the Change in experiment [1] is on record as 0%; in experiment [2], 75%; in experiment [3], -19%; in experiment [4] it was -2%.

With `FC(F)(F)COc1ccc(-c2nc3n(c2-c2ccc(OCC(F)(F)F)cc2)CCS3)cc1`, the Change is recorded as -20% in experiment [1], 26% in experiment [2], -3% in experiment [3] and -13% in experiment [4].

Regarding `COc1ccc(-c2c(-c3ccccc3)nc3n2CCS3)cc1OC`, the Change in experiment [1] was 1%; in experiment [2] it was 69%; in experiment [3] it was 11%; in experiment [4], 5%.

In the case of `COc1ccc(-c2cn3c(n2)SCC3)cc1`, the Change is -10% in experiment [1], 132% in experiment [2], -16% in experiment [3] and -3% in experiment [4].

With `CCN(C)c1ccc(-c2nc3n(c2-c2ccc(N(C)CC)cc2)CCS3)cc1`, the Change in experiment [1] is given as -41%; in experiment [2], 69%; in experiment [3] it was -36%; in experiment [4] it was -31%.

Turning to `CCSc1nc(-c2ccc(OC)cc2)c(-c2ccc(OC)cc2)n1CC`, the Change in experiment [1] is given as -9%; in experiment [2], 65%; in experiment [3] it was -8%; in experiment [4], -6%.

For `c1ccc2c(c1)nc1n2CCS1`, the Change is given as -2% in experiment [1], 51% in experiment [2], 7% in experiment [3] and -18% in experiment [4].

Turning to `Fc1cccc(-c2nc3n(c2-c2cccc(F)c2)CCS3)c1`, the Change in experiment [1] was -1%; in experiment [2], 22%; in experiment [3] it was 3%; in experiment [4] it was -1%.

As to `COc1ccc(-c2nc3n(c2-c2ccccc2)CCS3)cc1OC`, the Change in experiment [1] is reported as -1%; in experiment [2], 82%; in experiment [3], -6%; in experiment [4] it was 8%.

`c1cc2c(cc1-c1nc3n(c1-c1ccc4c(c1)OCO4)CCS3)OCO2`: the Change in experiment [1] was -23%; in experiment [2] it was 16%; in experiment [3] it was -27%; in experiment [4] it was -18%.

For the compound `COc1ccc(-c2c(-c3ccc(F)cc3)nc3n2CC[S+]3[O-])cc1` (stereo not given), the Change in experiment [6] is 65%; in experiment [5], -39%; in experiment [7], -39%; in experiment [8] it was -35%.

As to `COc1ccc(-c2nc3n(c2-c2ccc(OC)c(C)c2)CCS3)cc1C`, the Change is on record as -20% in experiment [1], 30% in experiment [2], -19% in experiment [3] and -16% in experiment [4].

Consider `Cc1ccc(-c2nc3n(c2-c2ccc(C)cc2)CCS3)cc1`, for which the Change in experiment [1] is 0%; in experiment [2], 86%; in experiment [3], -7%; in experiment [4], -6%.

With `COc1ccc(-c2nc3n(c2-c2ccc(F)cc2)CCS3)cc1`, the Change in experiment [1] is reported as -4%; in experiment [2], 103%; in experiment [3] it was 6%; in experiment [4], 11%.

Take `CC(=O)Oc1ccc(-c2nc3n(c2-c2ccc(OC(C)=O)cc2)CCS3)cc1`: the Change is reported as -12% in experiment [1], 101% in experiment [2], -17% in experiment [3] and -16% in experiment [4].

Take `Nc1ccc(-c2nc3n(c2-c2ccc(N)cc2)CCS3)cc1`: the Change in experiment [1] is listed as -10%; in experiment [2] it was 36%; in experiment [3], 0%; in experiment [4], -15%.

In the case of `COc1ccc(-c2nc(SC)n(C)c2-c2ccc(OC)cc2)cc1`, the Change is -31% in experiment [1], 150% in experiment [2], -35% in experiment [3] and -24% in experiment [4].

Regarding `CSc1ccc(-c2nc3n(c2-c2ccc(F)cc2)CCS3)cc1`, the Change is reported as 0% in experiment [1], 44% in experiment [2], 6% in experiment [3] and -14% in experiment [4].

Regarding `CCN(C(C)=O)c1ccc(-c2nc3n(c2-c2ccc(N(CC)C(C)=O)cc2)CCS3)cc1`, the Change is reported as -1% in experiment [1], 43% in experiment [2], -10% in experiment [3] and -4% in experiment [4].

For the compound `CCCCOc1ccc(-c2nc3n(c2-c2ccc(OCCCC)cc2)CCS3)cc1`, the Change in experiment [1] was determined as 2%; in experiment [2], 130%; in experiment [3], 2%; in experiment [4], 5%.
